Measurements taken from ChEMBL document CHEMBL3526003, “Pharmacokinetics of the monohydroxy derivative of oxcarbazepine and its enantiomers after a single intravenous dose given as racemate compared with a single oral dose of oxcarbazepine” (Drug Metab Dispos, 2011).

Assays:
[1] = Terminal half life in human urine treated with oxcarbazepine at 300 mg, po administered as one-film coated tablet by high-performance liquid chromatography; assay type: ADME, organism-based; settings: read-out: beta t1/2 (converted)
Procedure, shortened: (§1)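 300 mg oral tablet given to 12 healthy adults. Urine was collected in fractions up to 72 h and kept at 2–8 °C, then frozen at -20 °C. Analytes were measured by HPLC before and after β-glucuronidase hydrolysis (pH 6.7, 37 °C, about 15 h). Renal clearance was Ae/plasma AUC. Urinary terminal half-life came from log-linear slopes between 4–18 h and 40–64 h.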

[2] = Total plasma clearance in human treated with monohydroxy derivative of OXC at 150 mg, iv administered as single dose by high-performance liquid chromatography; assay type: ADME, organism-based
Procedure, shortened: (§2)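 Pilot study: single intravenous racemic MHD at 150, 200 or 250 mg, one subject per dose. Plasma was sampled to 72 h and analysed by HPLC. Total plasma clearance was computed as Dose/AUC, with AUC from the linear trapezoidal rule.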

[3] = AUC (0 to 32/48 hrs) in human treated with oxcarbazepine at 300 mg, po administered as one-film coated tablet by high-performance liquid chromatography; assay type: ADME, organism-based; settings: plasma
Procedure, shortened: (§3)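 Healthy adults (6 male, 6 female), single 300 mg film-coated tablet by mouth, fasting, in a randomized two-way crossover with at least one week of washout. Venous heparinized blood was drawn at 0–72 h. Plasma was separated at 2200 g and stored at -80 °C. Non-enantioselective and enantioselective HPLC were used. Cmax/tmax were the observed peak; AUC was by linear trapezoidal rule.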

[4] = AUC (0 to 72 hrs) in human treated with monohydroxy derivative of OXC at 250 mg, iv administered as single dose by high-performance liquid chromatography; assay type: ADME, organism-based; design: dose 250 mg, time < 72 hr, route intravenous; settings: plasma
Procedure, shortened: (§4)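 Pilot ascending-dose study: one healthy subject per level received 150, 200 or 250 mg racemic MHD intravenously as a single dose. Plasma was sampled to 72 h and assayed by non-enantioselective and enantioselective HPLC. AUC(0-72h) was computed by the linear trapezoidal method.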

[5] = AUC (0 to 72 hrs) in human treated with monohydroxy derivative of OXC at 150 mg, iv administered as single dose by high-performance liquid chromatography; assay type: ADME, organism-based; design: dose 150 mg, time < 72 hr, route intravenous; settings: plasma; procedure, shortened: as §4
[6] = Total plasma clearance in human treated with monohydroxy derivative of OXC at 200 mg, iv administered as single dose by high-performance liquid chromatography; assay type: ADME, organism-based; procedure, shortened: as §2
[7] = AUC (0 to 72 hrs) in human treated with monohydroxy derivative of OXC at 200 mg, iv administered as single dose by high-performance liquid chromatography; assay type: ADME, organism-based; design: time < 72 hr, dose 200 mg, route intravenous; settings: plasma; procedure, shortened: as §4
[8] = Drug excretion in human urine assessed as total amount of drug eliminated treated with oxcarbazepine at 300 mg, po administered as one-film coated tablet by high-performance liquid chromatography; assay type: ADME, organism-based; settings: read-out: Ae; procedure, shortened: as §1
[9] = Apparent terminal half life in human plasma treated with monohydroxy derivative of OXC at 250 mg, iv administered as infusion over 30 mins by high-performance liquid chromatography; assay type: ADME, organism-based; settings: read-out: betat1/2(app) (converted)
Procedure, shortened: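 Healthy adult volunteers (6 male, 6 female), randomized two-way crossover with at least one week washout; single 250 mg racemic MHD infused i.v. over 30 min. Heparinized plasma sampled 0–30 min then 1–72 h after start of infusion, stored -80 C; enantiomers quantified by enantioselective HPLC.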

[10] = Renal clearance in human treated with monohydroxy derivative of OXC at 250 mg, iv administered as infusion over 30 mins by high-performance liquid chromatography; assay type: ADME, organism-based, Kidney; settings: in vivo
Procedure, shortened: (§5)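 250 mg racemic MHD infused intravenously over 30 min to 12 healthy adults. Plasma was drawn at 0 to 30 min and up to 72 h, and urine was fractionated to 72 h. Enantioselective HPLC was used. Renal clearance was Ae/AUC; Vss was CL_T·MRT (AUMC/AUC). Urinary half-life came from log-linear slopes between 4–18 h and 40–64 h.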

[11] = Cmax in human treated with oxcarbazepine at 300 mg, po administered as one-film coated tablet by high-performance liquid chromatography; assay type: ADME, organism-based; design: dose 300 mg, route oral; settings: in vivo; procedure, shortened: as §3
[12] = Total plasma clearance in human treated with monohydroxy derivative of OXC at 250 mg, iv administered as single dose by high-performance liquid chromatography; assay type: ADME, organism-based; procedure, shortened: as §2
[13] = Renal clearance in human treated with oxcarbazepine at 300 mg, po administered as one-film coated tablet by high-performance liquid chromatography; assay type: ADME, organism-based, Kidney; settings: in vivo; procedure, shortened: as §1
[14] = Volume of distribution at steady state in human treated with monohydroxy derivative of OXC at 250 mg, iv administered as infusion over 30 mins by high-performance liquid chromatography; assay type: ADME, organism-based; settings: in vivo, read-out: Vdss; procedure, shortened: as §5
[15] = Tmax in human treated with monohydroxy derivative of OXC at 250 mg, iv administered as infusion over 30 mins by high-performance liquid chromatography; assay type: ADME, organism-based; settings: in vivo
Procedure, shortened: (§6)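 Healthy adults (6 male, 6 female) in an open randomized two-way crossover with at least one week washout. Venous heparinized plasma was sampled at 0, 5, 10, 15, 20, 25 and 30 min and at 1-72 h after the start of infusion, and stored at -80 C. Analytes were measured by non-enantioselective and enantioselective HPLC. Tmax is the observed time of peak concentration, reported as a median.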

[16] = Cmax in human treated with monohydroxy derivative of OXC at 250 mg, iv administered as infusion over 30 mins by high-performance liquid chromatography; assay type: ADME, organism-based; design: dose 250 mg, route intravenous; settings: in vivo; procedure, shortened: as §6
[17] = Tmax in human treated with oxcarbazepine at 300 mg, po administered as one-film coated tablet by high-performance liquid chromatography; assay type: ADME, organism-based; settings: in vivo
Procedure, shortened: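 Healthy adults (6 male, 6 female) took a single dose under fasting conditions in an open randomized two-way crossover with at least one week washout. Heparinized plasma was sampled at 0, 1, 2, 3, 4, 6, 8, 10, 24, 32, 48, 56 and 72 h, and stored at -80 C. Analytes were measured by HPLC (UV 210 nm for MHD). Cmax and Tmax are the highest observed concentration and its time relative to dosing.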

[18] = Terminal half life in human urine treated with monohydroxy derivative of OXC at 250 mg, iv administered as infusion over 30 mins by high-performance liquid chromatography; assay type: ADME, organism-based; settings: read-out: beta t1/2 (converted); procedure, shortened: as §5
[19] = Apparent terminal half life in human plasma treated with oxcarbazepine at 300 mg, po administered as one-film coated tablet by high-performance liquid chromatography; assay type: ADME, organism-based; settings: read-out: betat1/2(app) (converted)
Procedure, shortened: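 Healthy adult volunteers (6 male, 6 female), randomized two-way crossover with at least one week washout; single oral 300 mg film-coated oxcarbazepine tablet, fasting. Heparinized plasma sampled 0–72 h post dose, stored -80 C; MHD enantiomers quantified by enantioselective HPLC.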

half-life [1] [h]	clearance [2] [mL/min]	AUC at 48 h [3] [µM·h]	AUC(0-t) at 72 h [4] [µM·h]	AUC(0-t) at 72 h [5] [µM·h]	clearance [6] [mL/min]	AUC(0-t) at 72 h [7] [µM·h]	half-life [9] [h]	CL renal at 0.5 h [10] [mL/min]	Cmax [11] [nM]	clearance [12] [mL/min]	CL renal [13] [mL/min]	Vd [14] [L]	half-life [18] [h]	half-life [19] [h]	SMILES	dose excreted [8] [%]	Tmax [15] [h]	Cmax [16] [nM]	Tmax [17] [h]
8.5	71.2	241	192	69	71.2	92.2	10.6	15	11000	42.7	18.3	45.9	–	–	NC(=O)N1c2ccccc2C[C@H](O)c2ccccc21 [ESLICARBAZEPINE]	21.8	–	–	–
7	88.3	–	132	55.7	111	59.1	9	15	3000	62.2	16.7	54.7	9	15.8	NC(=O)N1c2ccccc2C[C@@H](O)c2ccccc21	4.85	–	–	3.5
10.3	–	–	–	–	–	–	–	–	–	–	–	–	14.2	–	NC(=O)N1c2ccccc2C[C@@H](O[C@@H]2O[C@H](C(=O)O)[C@@H](O)[C@H](O)[C@H]2O)c2ccccc21	5.62	–	–	–

SMILES	half-life [1] [h]	clearance [2] [mL/min]	AUC at 48 h [3] [µM·h]	AUC(0-t) at 72 h [4] [µM·h]	AUC(0-t) at 72 h [5] [µM·h]	clearance [6] [mL/min]	AUC(0-t) at 72 h [7] [µM·h]	half-life [9] [h]	CL renal at 0.5 h [10] [mL/min]	Cmax [11] [nM]	clearance [12] [mL/min]	CL renal [13] [mL/min]	Vd [14] [L]	half-life [18] [h]	half-life [19] [h]	dose excreted [8] [%]	Tmax [15] [h]	Cmax [16] [nM]	Tmax [17] [h]
NC(=O)N1c2ccccc2[C@@H](O)[C@H](O)c2ccccc21	–	–	–	–	–	–	–	–	–	200	–	–	–	–	–	2.7	8	240	24
